Hits are enriched below; roughly 2.2% of the tested compounds scored in any of these assays.
PPC-1+TRAIL kill – compounds killing PPC-1 cancer cells with TRAIL present, primary screen, TRAIL potentiator project, ATPLite luminescence, uHTS | actives 0.41% (n = 220,000) | PPC-1 cells + TRAIL, ATPLite viability luminescence | cell killing (% activity), % at 4 µM or 5 µM | AID 1443, 2008;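 active = cell killing above 50% in the first pass at 4 µM, then a duplicate retest at 5 µM averaging 50% or more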;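 also: plate controls were cells with TRAIL plus DMSO for no effect and medium-only wells lacking cells for full effect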
HSP90 inh – HSP90 inhibitors, primary screen, cell lysate, luminescence | Rabbit reticulocyte lysate, luciferase refolding luminescence, 3 h | AID 1789, 2009 | inhibition, % at 5.6 µM | actives 0.91% (n = 290,000);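 active = inhibition above the screen-wide mean plus 3 SD, computed separately per campaign, cut at about 16% in these data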;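 also: 0% = DMSO wells and 100% = 60 µM geldanamycin wells; inhibitors lower the luminescence because luciferase stays unfolded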
FLuc inhib CS – firefly luciferase enzyme inhibitors, primary screen, artefact control for luciferase-based inhibitor screens, biochemical, luminescence, ATPLite; 10 min; Luciferin 4-monooxygenase (Photinus pyralis), P08659; actives 1.5% (n = 200,000); AID 1006, 2008; inhibition, % at 10 µM;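 active = inhibition above about 50% when tested at 10 µM, limit read from the data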
Target sequence (P08659 whole entry, looked up): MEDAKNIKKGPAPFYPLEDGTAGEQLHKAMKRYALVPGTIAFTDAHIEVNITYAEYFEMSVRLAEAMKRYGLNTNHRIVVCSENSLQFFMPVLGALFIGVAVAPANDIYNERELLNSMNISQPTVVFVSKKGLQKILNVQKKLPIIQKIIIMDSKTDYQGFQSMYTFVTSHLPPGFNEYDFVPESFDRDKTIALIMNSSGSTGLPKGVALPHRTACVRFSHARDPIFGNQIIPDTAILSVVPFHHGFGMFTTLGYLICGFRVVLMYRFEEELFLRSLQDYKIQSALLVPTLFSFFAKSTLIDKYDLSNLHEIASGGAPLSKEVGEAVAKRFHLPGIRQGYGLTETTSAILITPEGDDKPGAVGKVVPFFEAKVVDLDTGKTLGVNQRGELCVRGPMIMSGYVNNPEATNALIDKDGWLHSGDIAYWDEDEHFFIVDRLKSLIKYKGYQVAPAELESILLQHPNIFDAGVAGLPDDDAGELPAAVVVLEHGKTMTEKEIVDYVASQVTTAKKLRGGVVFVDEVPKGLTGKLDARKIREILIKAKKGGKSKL
STAT3 inh – IL-6 driven STAT3 reporter inhibitors, primary screen, U3A cells, luciferase, luminescence, MLSCN library | IL-6 STAT3-luciferase reporter; host cell line lacks STAT1 | inhibition, % at 5.5 µM | actives 0.89% (n = 190,000);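 active = inhibition above the mean inhibition across all screened compounds plus 3 SD, cut at about 44% in these data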;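 also: 0% = DMSO only wells and 100% = 100 µM nifuroxazide control wells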
FLuc stim CS – FLuc activators, initial screening, artefact control for FLuc-dependent activation tests, biochemical, ATPlite luminescence | Luciferin 4-monooxygenase (Photinus pyralis), P08659 | 200,000 tested, under 10 active | ATPlite luciferase biochemical, 10 min; 0 = ATP-free wells, 1 = DMSO control | AID 1027, 2008 | activation factor at 10 µM;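 active = luciferase activation factor, scaled between plate controls, of at least 2 with compound at 10 µM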
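Assay system: Luciferase/luciferin detection reagent, cell-free biochemical luciferase assay / Also added: ATP substrate / Schedule: 10 min at ambient temperature / Measured by: luminescence measurement of luciferase light output / Benchmarks: low control with PBS replacing ATP, high control enzyme plus ATP without compound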
C8 TRAIL sens – viability loss with TRAIL in NB7+C8 cells, primary screen, TRAIL sensitizer project, cell-based, ATPlite luminescence. actives 1% (n = 360,000). inhibition (viability loss, TRAIL sensitization), % at 10 µM. AID 624354, 2012;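 active = compounds causing at least 50% loss of cell viability in the single-dose screen, relative to plate controls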
HSP90 confirm – HSP90 inhibitors, confirmation, cell lysate, luminescence; shares compounds with HSP90 inh; rabbit reticulocyte lysate, luciferase refolding luminescence, 3 h; inhibition, % at 5.9 µM; actives 64% (n = 2,300); AID 1846, 2009; in the data active = inhibition above about 18%;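 also: 0% = vehicle wells and 100% = reference inhibitor wells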
FLuc counter – firefly luciferase inhibitors, HSP90 counter-screen, confirmation, artefact control for HSP90 inhibitor project, biochemical, luminescence, triplicate; purified native firefly luciferase; shares compounds with HSP90 inh; actives 48% (n = 2,300); inhibition, % at 5.9 µM;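 active = inhibition above the mean inhibition of all tested sample wells plus 3 SD, cut at about 10% in these data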;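 also: 0% = DMSO with luciferase and 100% = wells lacking luciferase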
* = called active by the depositor; . = no result given.

SMILES | PPC-1+TRAIL kill | HSP90 inh | FLuc inhib CS | STAT3 inh | FLuc stim CS | C8 TRAIL sens | HSP90 confirm | FLuc counter
COc1ccc(NC(=S)Nc2ccccn2)cc1 | 9.8 | 26.1* | . | . | . | -0.6 | -8.5 | -17.7
Fc1cccc2sc(Nc3nc4cc5c(cc4s3)OCO5)nc12 | 31.0 | -2.8 | 32.1 | -18.1 | 0.7 | 10.6 | . | .
NNC(=S)NC1CC2CC1C1C=CCC21 (stereo unspecified) | 23.4 | 24.8* | . | . | . | -9.0 | -3.8 | -9.6
CC(=O)N1/C(=C/c2ccc(N(C)C)cc2)C(=O)c2ccccc21 | 1.7 | 18.3* | 9.3 | 3.5 | 0.9 | -46.7 | 5.5 | -12.9
Cc1cc(C(=O)CSc2nn(-c3ccccc3)c(=S)s2)c(C)n1Cc1ccco1 | 10.3 | 0.9 | -2.4 | -0.8 | 1 | -7.1 | . | .
COCCN(C(=O)CNC(=O)c1cccs1)C(C(=O)NC(C)(C)C)c1ccccc1 (stereo unspecified) | 20.6 | -0.9 | -7.1 | 6.1 | 1.1 | -11.1 | . | .
CC(NC(=O)CSc1nnc(-c2cccnc2)n1N)c1ccccc1 (stereo unspecified) | -1.9 | 18.3* | -2.4 | 22.7 | 1 | -16.5 | -0.3 | -6.8
CCOC(=O)c1ncn2c1[C@@H]1CCNC1C(=O)c1cc(OC)ccc1-2 (stereo partly specified) | . | . | . | . | . | 7.2 | . | .
CC1CCC(NC(=O)c2ccc3c(c2)OCO3)CC1 (stereo unspecified) | . | 23.9* | . | . | . | 34.2 | 45.9* | 27.0*
CCCSc1ccc2nc(-c3ccccc3)cn2c1 | 84.6* | 45.8* | 95.4* | 103.0* | 0 | 92.0* | 90.2* | 82.9*
O=C(O)c1cc(N/N=C/C(Cl)=C/c2ccccc2)ccc1Cl | 16.2 | 48.4* | 34.9 | 50.8* | 0.7 | 17.1 | 89.5* | 80.3*
Cc1ccc(-c2cc(C(=O)N3CCOCC3)no2)cc1 | . | 62.0* | . | . | . | 69.2* | 68.4* | 56.7*
O=C(NC1CCCC1)C(c1cccnc1)N(C(=O)c1csnn1)c1ccccc1 (stereo unspecified) | . | 0.5 | . | . | . | 4.0 | . | .
COc1ccc(CCC(=O)N2CCCC(Nc3ccccc3)C2)cc1OC (stereo unspecified) | . | 2.5 | . | . | . | -4.7 | . | .
COc1ccc(C)cc1Nc1nc(N)c2ccccc2n1 | . | 4.6 | . | . | . | -4.9 | . | .
CCOc1ccc(-c2nc(CN3CCCCC3CCn3cccn3)c(C)o2)cc1 (stereo unspecified) | 0.2 | 17.9* | . | . | . | 3.6 | 36.3* | 0.2
Cc1cc(-c2ccccc2)c2c(=O)[nH][nH]c2n1 | 5.8 | 18.3* | -2.3 | -7.7 | 1 | -3.5 | -8.1 | -16.6
Cc1[nH]c2ccccc2c1/C=C/c1nc2ccccc2c(=O)[nH]1 | 11.6 | -1.0 | . | . | . | 5.1 | . | .
CCNc1ccc(C(=O)O)cc1N | 6.4 | 54.7* | -8.3 | 5.7 | 1.1 | -1.0 | 2.4 | -5.8
N/C(=N\NC(=O)Nc1ccccc1)c1ccccn1 | 5.1 | 31.7* | . | . | . | 13.4 | 8.6 | -1.4
Cc1ccc(N2CCN(C(CCc3ccccc3)C(=O)Nc3c(C)cccc3C)CC2)cc1 (stereo unspecified) | . | . | . | . | . | 15.6 | . | .
O=C(CSc1nnc(NC(=O)c2cccc(F)c2)s1)NCc1ccco1 | . | -0.6 | . | . | . | 24.0 | . | .
CCOc1ccc(Oc2nc(N(CC)CC)nc(N3CCOCC3)n2)nn1 | 8.0 | 17.4* | -0.4 | 26.8 | 1 | 5.9 | -6.6 | -10.3
CS(=O)(=O)N(CC(=O)O)c1ccc(Oc2ccccc2)cc1 | 17.8 | 17.3* | 0.2 | -0.4 | 1 | 5.4 | 2.9 | -3.3
CCCCCCCCc1nnc(NC(=O)c2ccco2)s1 | 14.9 | 24.8* | -3.1 | -11.1 | 1 | -5.4 | -2.7 | -5.7
SMILES | PPC-1+TRAIL kill | HSP90 inh | FLuc inhib CS | STAT3 inh | FLuc stim CS | C8 TRAIL sens | HSP90 confirm | FLuc counter
Cc1c(NC(=S)NC(=O)c2sc3ccccc3c2Cl)cccc1C(=O)O | 3.8 | 43.1* | 31.0 | 25.4 | 0.7 | 18.0 | 63.3* | 11.0*
N/C(=N\OC(=O)/C=C/c1ccccc1)c1ccccn1 | 12.1 | 19.4* | 82.2* | 31.7 | 0.2 | 10.5 | 14.6 | 73.0*
Cc1cccc(OCC(=O)Nc2ccc3c(c2)OCO3)c1C | 14.8 | 0.2 | 7.4 | 12.7 | 0.9 | -0.5 | . | .
CCc1nnc(NC(=O)c2ccc(-c3ccc([N+](=O)[O-])cc3Cl)o2)s1 | -21.1 | 2.5 | -8.6 | 10.5 | 1.1 | -11.0 | . | .
Cc1c(C(=O)N/N=C/c2cccnc2)sc(N)c1C#N | . | 3.9 | . | . | . | 21.3 | . | .
CCN(CC)C(=O)C1=C(C)N(CCC2=CCCCC2)C(=O)C(CC(=O)NCc2cccc3ccccc23)C1 (stereo unspecified) | . | . | . | . | . | 1.6 | . | .
CC(C)[C@H](NC(=O)C1CCN(S(=O)(=O)c2ccc(F)cc2)CC1)C(=O)NCc1ccco1 | . | -0.5 | . | . | . | 14.0 | . | .
CN(/N=C\c1ccc(O)c(O)c1)c1nc(-c2ccccc2)cc(-c2ccccc2)n1 | 19.2 | 4.1 | 4.8 | -1.2 | 1 | 28.7 | . | .
CCc1ccc(-c2nc(CSCC(=O)NCc3ccco3)c(C)o2)cc1 | 16.7 | 19.1* | 20.7 | 28.1 | 0.8 | 3.1 | 30.8* | -19.8
O=C(CN1CCN(CC(=O)Nc2ccccc2Cc2ccccc2)CC1)Nc1ccccc1Cl | . | 3.4 | . | . | . | 9.1 | . | .
COc1ccc(N(/N=C2\Sc3ccccc3C2=O)C(C)=O)cc1 | 4.7 | 19.6* | 4.2 | 5.5 | 1 | 6.8 | 73.1* | -18.9
COc1ccc(N(CC(=O)NCc2ccc(F)cc2)C(=O)Cn2nnc(-c3ccc(C)o3)n2)cc1OC | . | 49.1* | . | . | . | -8.4 | 0.0 | -2.7
COc1ccc(OCc2cccc(C(=O)Nn3cc([N+](=O)[O-])cn3)c2)cc1 | 37.0 | 18.4* | 69.6* | 49.1* | 0.3 | 27.7 | 61.9* | 27.5*
COc1ccc(C(=O)NC2CCN(C(=S)Nc3cccc(C)c3)CC2)cc1 | 23.1 | 21.1* | 1.6 | 24.6 | 1 | -3.2 | 4.7 | -0.9
O=C(COc1ccc(Cl)cc1)NCc1nnc(SCC(=O)Nc2ccccc2)o1 | -13.3 | 36.8* | -1.6 | 6.2 | 1 | 3.2 | -1.0 | -6.2
COCCN(C(=O)CCC(=O)Nc1ccccn1)C(C(=O)NC(C)C)c1ccc(Cl)cc1 (stereo unspecified) | . | 83.7* | . | . | . | -3.1 | 0.9 | -4.3
O=C(/C=C/c1ccc2c(c1)OCO2)Nc1ccc(Cl)cn1 | 19.1 | -0.3 | 25.3 | 31.1 | 0.7 | 30.8 | . | .
Cc1c(-c2nc(-c3ccc(C(F)(F)F)cc3)no2)n(C)oc1=O | 7.7 | 17.5* | . | . | . | -3.7 | 73.6* | -10.3
C=CCOC(=O)c1sc(NC(=O)c2ccc(OC)cc2)nc1C | 11.1 | 54.6* | 5.7 | 20.1 | 0.9 | 0.9 | 60.3* | -10.9
CC(=O)Nc1ccc(N=Nc2c(C)[nH]n(C(N)=S)c2=O)cc1 | -2.7 | 1.6 | 28.6 | 4.6 | 0.7 | 0.4 | . | .
C=CCN1C(=O)c2ccc(C(=O)N3CCN(S(=O)(=O)c4cccc([N+](=O)[O-])c4)CC3)cc2C1=O | . | . | . | . | . | -10.9 | . | .
CCOC(=O)c1cnc2c(ccc3ccccc32)c1N | . | -4.9 | . | . | . | 6.2 | . | .
Cc1nc2c(-c3ccc(F)cc3)c(C)nn2c(C)c1CCC(=O)N1CCOCC1 | 9.2 | -1.4 | -2.0 | 11.9 | 1 | -1.1 | . | .
